In data set [1] the target is Tyrosine-protein kinase JAK1 (Homo sapiens, UniProt P23458). The data set is described as follows: Inhibition of JAK1 (unknown origin).
Data set [2] concerns the target Leucine-rich repeat serine/threonine-protein kinase 2 (Homo sapiens, UniProt Q5S007). The data set is described as follows: Inhibition of LRRK2 (unknown origin).
For data set [3], the system named is Rattus norvegicus. Kind of data set: In vivo inhibition of SYK-stimulated Fc-gamma receptor mediated immune complex activation in CD rat assessed as reduction in cutaneous reverse passive Arthus reaction at 30 mg/kg, po preincubated for 1 hr followed by ovalbumin challenge with Evans blue dye measured after 4 hrs by spectrophotometric analysis. The format is functional. The procedure, abridged: (§1)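 Male CD rats (175–200 g, 8 per group, observer blind) got an oral suspension in 1% methylcellulose 1 h before challenge, with blood sampled for exposure. Challenge was iv 1% ovalbumin in saline (10 mg/kg) with 1% Evans blue. Ten min later, under isoflurane, rabbit anti-OVA IgG went intradermally at three left sites, control rabbit IgG on the right. At 4 h, 12 mm skin punches went into formamide, 16 h at 80 °C.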

The test system of data set [4] is Rattus norvegicus. The data set is described as follows: In vivo inhibition of SYK-stimulated Fc-gamma receptor mediated immune complex activation in po dosed CD rat assessed as reduction in cutaneous reverse passive Arthus reaction preincubated for 1 hr followed by ovalbumin challenge with Evans blue dye measured after 4 hrs by spectrophotometric analysis. The format is functional, organism-based. The procedure, abridged:
as §1

Data set [5] relates to Rattus norvegicus. Kind of data set: In vivo inhibition of SYK-stimulated Fc-gamma receptor mediated immune complex activation in CD rat assessed as reduction in cutaneous reverse passive Arthus reaction at 10 mg/kg, po preincubated for 1 hr followed by ovalbumin challenge with Evans blue dye measured after 4 hrs by spectrophotometric analysis. Type of data set: functional. The essentials:
as §1

The target in data set [6] is T1, Tyrosine-protein kinase SYK (Homo sapiens, UniProt P43405). Kind of data set: Inhibition of SYK in human B cells assessed as suppression of anti-IgM-induced CD69 surface expression preincubated for 30 mins followed by anti-IgM addition measured after 3.5 hrs by flow cytometric analysis. The format is cell-based.
Data set [7] in a line: Genotoxicity in Salmonella typhimurium TA1537 at 5000 ug/plate in absence of metabolic activation by Ames test. The format is toxicity. Particulars: salmonella enterica subsp. enterica serovar typhimurium. On the technique in general: The Ames test uses bacterial strains that need an amino acid and regain growth without it when mutated back.
Data set [8] can be described thus: Genotoxicity in Salmonella typhimurium TA1537 at 5000 ug/plate in presence of metabolic activation by Ames test. Type of data set: toxicity. Particulars: salmonella enterica subsp. enterica serovar typhimurium.
Data set [9] concerns the target Tyrosine-protein kinase BTK (Homo sapiens, UniProt Q06187). The data set is described as follows: Inhibition of BTK (unknown origin).
The nature of data set [10]: Half life in rat at 3 mg/kg, po or 1 mg/kg, iv. The format is ADME, organism-based. To be noted: in vivo. The procedure, abridged:
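Screening PK in rats: oral dosing at 3 mg/kg (n = 3) and intravenous dosing at 1 mg/kg (n = 1). Blood clearance, volume of distribution at steady state, half-life and oral bioavailability were derived from these profiles.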

The target in data set [11] is Voltage-gated inwardly rectifying potassium channel KCNH2 (Homo sapiens, UniProt Q12809). Kind of data set: Inhibition of human ERG expressed in CHOK1 cell membranes after 2 hrs by cy3b-dofetilide-based fluorescence polarization assay. For orientation: Fluorescence polarisation rises when a labelled molecule tumbles more slowly, as on binding a larger partner.
Sequence of Voltage-gated inwardly rectifying potassium channel KCNH2 (Q12809 whole entry): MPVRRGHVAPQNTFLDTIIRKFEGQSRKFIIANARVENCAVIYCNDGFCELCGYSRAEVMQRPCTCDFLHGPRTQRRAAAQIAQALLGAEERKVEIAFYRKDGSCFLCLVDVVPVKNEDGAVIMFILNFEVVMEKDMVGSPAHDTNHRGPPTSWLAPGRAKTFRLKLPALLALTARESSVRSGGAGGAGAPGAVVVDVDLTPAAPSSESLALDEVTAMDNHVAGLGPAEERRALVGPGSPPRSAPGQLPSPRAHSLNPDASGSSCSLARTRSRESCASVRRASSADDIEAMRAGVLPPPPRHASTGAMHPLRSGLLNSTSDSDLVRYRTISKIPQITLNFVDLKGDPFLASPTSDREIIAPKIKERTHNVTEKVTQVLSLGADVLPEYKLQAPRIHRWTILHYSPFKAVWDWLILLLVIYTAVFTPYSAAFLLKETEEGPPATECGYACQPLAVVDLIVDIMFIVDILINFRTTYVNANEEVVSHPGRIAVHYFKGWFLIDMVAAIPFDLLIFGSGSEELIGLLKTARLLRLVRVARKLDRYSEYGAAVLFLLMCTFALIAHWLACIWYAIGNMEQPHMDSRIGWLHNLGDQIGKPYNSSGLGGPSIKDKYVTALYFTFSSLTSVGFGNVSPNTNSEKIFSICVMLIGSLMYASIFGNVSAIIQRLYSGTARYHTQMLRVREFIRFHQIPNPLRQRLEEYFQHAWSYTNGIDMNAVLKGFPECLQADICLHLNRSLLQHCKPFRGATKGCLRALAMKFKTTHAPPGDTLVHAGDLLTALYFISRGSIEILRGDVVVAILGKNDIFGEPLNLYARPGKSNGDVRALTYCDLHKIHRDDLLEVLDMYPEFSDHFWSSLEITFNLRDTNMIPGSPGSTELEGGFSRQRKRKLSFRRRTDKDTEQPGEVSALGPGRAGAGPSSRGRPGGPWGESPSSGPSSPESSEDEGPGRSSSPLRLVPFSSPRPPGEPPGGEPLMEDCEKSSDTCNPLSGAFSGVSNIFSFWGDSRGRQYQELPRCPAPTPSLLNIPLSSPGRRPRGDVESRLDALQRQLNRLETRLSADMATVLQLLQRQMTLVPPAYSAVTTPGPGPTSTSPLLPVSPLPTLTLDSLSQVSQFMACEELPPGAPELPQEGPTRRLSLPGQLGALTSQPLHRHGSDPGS
In data set [12] the target is T1, Tyrosine-protein kinase SYK. Kind of data set: Inhibition of N-terminal 6His-tagged full length human recombinant SYK expressed in baculovirus using Biotin-AAAEEIYGEI as substrate after 60 mins by TR-FRET assay. (In general: Time-resolved FRET reads energy transfer from a long-lived donor to a nearby acceptor.)

Bounds are passed on as bounds.

Sequence of Tyrosine-protein kinase JAK1 (P23458 whole entry): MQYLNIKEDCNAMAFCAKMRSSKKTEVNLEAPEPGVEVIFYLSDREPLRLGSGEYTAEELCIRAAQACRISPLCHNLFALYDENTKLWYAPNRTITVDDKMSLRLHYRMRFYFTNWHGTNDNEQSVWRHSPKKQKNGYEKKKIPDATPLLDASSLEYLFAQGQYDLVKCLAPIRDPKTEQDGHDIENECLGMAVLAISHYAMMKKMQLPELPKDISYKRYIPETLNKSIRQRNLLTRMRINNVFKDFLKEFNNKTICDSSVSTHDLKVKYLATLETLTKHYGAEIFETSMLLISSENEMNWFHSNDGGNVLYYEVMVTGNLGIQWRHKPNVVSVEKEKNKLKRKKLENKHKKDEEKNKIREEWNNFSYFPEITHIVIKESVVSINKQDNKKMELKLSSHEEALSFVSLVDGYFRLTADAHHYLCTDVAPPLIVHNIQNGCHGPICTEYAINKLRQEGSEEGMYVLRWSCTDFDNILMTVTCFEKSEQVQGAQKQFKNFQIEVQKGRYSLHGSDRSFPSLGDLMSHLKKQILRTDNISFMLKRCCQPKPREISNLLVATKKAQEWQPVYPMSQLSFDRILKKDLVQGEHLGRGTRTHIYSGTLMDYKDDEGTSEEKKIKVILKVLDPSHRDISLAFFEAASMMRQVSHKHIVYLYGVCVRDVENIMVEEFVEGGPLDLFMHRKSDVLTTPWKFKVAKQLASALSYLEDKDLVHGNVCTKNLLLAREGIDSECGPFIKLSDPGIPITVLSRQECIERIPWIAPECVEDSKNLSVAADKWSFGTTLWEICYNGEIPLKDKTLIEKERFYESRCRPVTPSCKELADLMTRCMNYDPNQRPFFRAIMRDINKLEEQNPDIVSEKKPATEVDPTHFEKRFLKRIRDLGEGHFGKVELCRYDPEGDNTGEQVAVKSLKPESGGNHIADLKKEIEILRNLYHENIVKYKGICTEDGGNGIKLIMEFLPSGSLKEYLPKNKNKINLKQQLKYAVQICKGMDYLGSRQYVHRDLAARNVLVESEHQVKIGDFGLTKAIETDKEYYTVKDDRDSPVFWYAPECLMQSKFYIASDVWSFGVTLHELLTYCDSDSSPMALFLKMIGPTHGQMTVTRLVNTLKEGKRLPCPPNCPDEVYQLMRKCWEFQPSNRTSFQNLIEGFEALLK
Sequence of Leucine-rich repeat serine/threonine-protein kinase 2 (Q5S007 whole entry): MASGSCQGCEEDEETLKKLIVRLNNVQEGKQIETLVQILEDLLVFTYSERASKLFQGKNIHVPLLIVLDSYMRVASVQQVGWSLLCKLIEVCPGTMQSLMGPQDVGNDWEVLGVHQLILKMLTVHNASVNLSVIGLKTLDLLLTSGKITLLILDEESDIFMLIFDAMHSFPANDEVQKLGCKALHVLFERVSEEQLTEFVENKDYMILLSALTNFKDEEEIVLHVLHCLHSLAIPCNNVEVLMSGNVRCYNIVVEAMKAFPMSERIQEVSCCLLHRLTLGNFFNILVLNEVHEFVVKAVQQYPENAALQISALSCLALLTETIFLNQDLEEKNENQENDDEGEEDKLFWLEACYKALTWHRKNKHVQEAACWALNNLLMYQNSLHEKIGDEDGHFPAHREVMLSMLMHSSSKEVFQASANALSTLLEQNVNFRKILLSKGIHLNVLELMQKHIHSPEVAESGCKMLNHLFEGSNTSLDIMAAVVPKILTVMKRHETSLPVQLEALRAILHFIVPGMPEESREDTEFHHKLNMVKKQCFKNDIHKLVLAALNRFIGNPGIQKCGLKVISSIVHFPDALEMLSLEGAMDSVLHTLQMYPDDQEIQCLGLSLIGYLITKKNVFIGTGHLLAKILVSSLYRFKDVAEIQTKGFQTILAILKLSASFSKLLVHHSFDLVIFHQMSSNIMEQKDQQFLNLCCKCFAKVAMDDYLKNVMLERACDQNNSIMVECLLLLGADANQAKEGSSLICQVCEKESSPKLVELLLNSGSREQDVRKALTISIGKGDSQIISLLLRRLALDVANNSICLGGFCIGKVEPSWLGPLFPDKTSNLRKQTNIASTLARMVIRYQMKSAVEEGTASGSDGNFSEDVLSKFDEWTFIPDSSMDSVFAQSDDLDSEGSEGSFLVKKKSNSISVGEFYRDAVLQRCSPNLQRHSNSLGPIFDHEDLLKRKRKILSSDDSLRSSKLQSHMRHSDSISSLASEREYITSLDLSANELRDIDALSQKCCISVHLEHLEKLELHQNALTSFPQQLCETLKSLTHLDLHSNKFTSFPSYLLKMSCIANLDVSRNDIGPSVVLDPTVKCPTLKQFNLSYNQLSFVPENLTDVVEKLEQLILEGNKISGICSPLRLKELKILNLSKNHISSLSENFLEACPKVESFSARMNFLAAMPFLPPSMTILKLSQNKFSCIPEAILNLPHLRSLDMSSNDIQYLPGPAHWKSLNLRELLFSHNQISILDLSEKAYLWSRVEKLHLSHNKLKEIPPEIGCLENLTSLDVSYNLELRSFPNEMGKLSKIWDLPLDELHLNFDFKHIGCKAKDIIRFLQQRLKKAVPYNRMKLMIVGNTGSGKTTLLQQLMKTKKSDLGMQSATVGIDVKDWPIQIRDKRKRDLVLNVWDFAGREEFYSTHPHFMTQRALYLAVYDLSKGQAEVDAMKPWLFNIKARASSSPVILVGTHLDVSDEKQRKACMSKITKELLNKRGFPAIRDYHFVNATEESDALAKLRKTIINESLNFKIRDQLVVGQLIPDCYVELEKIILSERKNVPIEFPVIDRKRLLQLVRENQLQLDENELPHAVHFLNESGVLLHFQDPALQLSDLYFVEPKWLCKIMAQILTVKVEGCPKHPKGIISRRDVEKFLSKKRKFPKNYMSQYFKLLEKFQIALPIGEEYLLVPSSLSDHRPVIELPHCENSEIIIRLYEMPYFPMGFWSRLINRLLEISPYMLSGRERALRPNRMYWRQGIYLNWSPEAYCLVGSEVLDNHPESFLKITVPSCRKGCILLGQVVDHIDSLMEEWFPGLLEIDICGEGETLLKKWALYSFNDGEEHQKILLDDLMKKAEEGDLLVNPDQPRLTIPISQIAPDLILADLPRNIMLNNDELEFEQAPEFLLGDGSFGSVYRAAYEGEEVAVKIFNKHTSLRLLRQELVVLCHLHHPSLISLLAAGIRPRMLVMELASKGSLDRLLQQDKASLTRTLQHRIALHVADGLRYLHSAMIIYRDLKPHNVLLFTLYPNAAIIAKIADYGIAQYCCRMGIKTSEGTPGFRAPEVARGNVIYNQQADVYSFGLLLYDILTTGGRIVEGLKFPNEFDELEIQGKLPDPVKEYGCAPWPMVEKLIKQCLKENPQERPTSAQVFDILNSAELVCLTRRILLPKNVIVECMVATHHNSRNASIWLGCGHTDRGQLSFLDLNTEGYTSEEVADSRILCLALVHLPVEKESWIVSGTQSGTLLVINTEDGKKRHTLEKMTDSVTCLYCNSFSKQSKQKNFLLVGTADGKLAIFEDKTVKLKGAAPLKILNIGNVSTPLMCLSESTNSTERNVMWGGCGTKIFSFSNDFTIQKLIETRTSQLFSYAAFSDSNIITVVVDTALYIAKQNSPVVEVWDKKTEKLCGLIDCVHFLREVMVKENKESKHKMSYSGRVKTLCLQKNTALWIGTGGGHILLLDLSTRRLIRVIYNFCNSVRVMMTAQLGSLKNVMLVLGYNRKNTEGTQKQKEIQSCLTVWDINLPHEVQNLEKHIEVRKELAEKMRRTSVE

With `Cn1cc(-c2cc3nccnc3c(NC[C@@H]3CNCCO3)n2)cn1`, the concentration for half-maximal inhibition (IC50) (as a rule, the concentration needed to halve the response being measured) in data set [1] is 501 nM; in data set [2] it was 251 nM; in data set [6], 158 nM; in [9], 251 nM; in [11], greater than 50100 nM; in [12] it was 63.1 nM. Besides, the inhibition in vivo (commonly the drop in the measured response relative to a control, in per cent) at 30 mg/kg in the data set with Rattus norvegicus [3] came out at 85%. The inhibition result in the data set with Rattus norvegicus [4] was “Dose-dependent effect”. For the same compound, the inhibition in vivo at 10 mg/kg in the data set on Rattus norvegicus [5] amounted to 45%. Also, the Activity entry in data set [7] and in data set [8] was “Non-Toxic” each time. In addition, the half-life (usually how long it takes for the measured level to halve) in data set [10] is 1.7 h.

Values taken from ChEMBL document CHEMBL4431389, “Optimisation of a novel series of potent and orally bioavailable azanaphthyridine SYK inhibitors” (Bioorg Med Chem Lett, 2016).
